This is an account of results in ChEMBL document CHEMBL4825692, “Benzofuranyl-2-imidazoles as imidazoline I2 receptor ligands for Alzheimer's disease” (Eur J Med Chem, 2021).

Data set [1] can be described thus: Permeability of compound by PAMPA-BBB assay. The class given is ADME.
Data set [2] is described as follows: Displacement of [3H]clonidine from imidazoline I1 receptor low affinity site in rat hypothalamic membranes measured after 30 mins by liquid scintillation counting spectrometry. The class given is cell membranes, Hypothalamus, Membrane. In general terms: Displacement assays read how much labelled ligand stays bound in the presence of the test substance.
Data set [3] has as its system Mus musculus. In words: Antialzheimer activity in 5xFAD transgenic Alzheimer disease mouse model assessed as decrease in iNOS expression at 1 mg/kg/day by Western blot analysis. A general note: In western blotting, separated proteins are transferred to a membrane and probed.
Data set [4] in a line: Stability in human plasma assessed as compound remaining after1 hrs. The class given is ADME, cell-free. As to conditions: read-out: Stabilty. In short, it runs like this: (§1)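 Pooled human plasma from healthy donors, sampled at 0, 1, 2 and 6 h, reported as percentage of parent remaining.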
For data set [5], the system named is Mus musculus. In words: Neuroprotection in naive mouse assessed as reduction in hippocampal FADD protein level at 50 mg/kg, ip by Western blot analysis relative to control. It counts as functional. Details: scale not given: the % may be the effect or the level left. In short, it runs like this:
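Adult naive CD-1 mice received one i.p. dose (n = 7) or saline vehicle (2 ml/kg, n = 6) and were killed 1 h later. Hippocampal protein (40 µg) was run on 10% SDS-PAGE, blotted to nitrocellulose and probed with anti-FADD, then ECL. Band IOD densitometry was expressed as % of same-gel vehicle controls, averaged over 2–4 gels per sample.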

Data set [6] in a line: Displacement of [3H]clonidine from imidazoline I1 receptor low affinity site in human hypothalamic membranes measured after 30 mins by liquid scintillation counting spectrometry. It counts as cell membranes, Hypothalamus, Membrane.
The species named for data set [7] is Mus musculus. In words: Displacement of [3H]2-BFI from imidazoline I2 receptor in Swiss mouse brain cerebral cortex membrane assessed as occupancy at high affinity site measured after 45 mins by liquid scintillation counting spectrometry.
Data set [8] relates to HCT-116. In words: Cytotoxicity against human HCT-116 cells at 100 uM by real time IncuCyte proliferation assay. It counts as cell-based. As to conditions: hct-116, 100 µM. In short, it runs like this:
(§2)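 Adherent lines (LN-229, Capan-1, HCT-116, NCI-H460) seeded at 500–1500 cells/well and treated after overnight attachment. Suspension lines (HL-60, K-562, Z-138, DND-41) seeded at 2500–5500 cells/well directly with compound. Highest concentration 100 μM; proliferation tracked by real-time IncuCyte imaging over 72 h at 37 °C.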

For data set [9], the system named is Mus musculus. In words: Antialzheimer activity in 5xFAD transgenic Alzheimer disease mouse model assessed as increase in GPX1 expression at 1 mg/kg/day by Western blot analysis.
Data set [10] in a line: Microsomal stability in mouse liver microsomes assessed as parent compound remaining after 60 mins. The class given is ADME, Microsome. As to conditions: read-out: Stabilty. The method in brief:
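Human and mouse microsomes, incubation for 60 min, with percentage of parent compound remaining reported.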

Data set [11] has as its system Mus musculus. In words: Antialzheimer activity in 5xFAD transgenic Alzheimer disease mouse model assessed as decrease in heme oxygenase 1 expression at 1 mg/kg/day by Western blot analysis.
The nature of data set [12]: Stability in human plasma assessed as compound remaining after 6 hrs. The class given is ADME, cell-free. As to conditions: read-out: Stabilty. In short, it runs like this:
as §1

A short description of data set [13]: Stability in human plasma assessed as compound remaining after 2 hrs. It counts as ADME, cell-free. As to conditions: read-out: Stabilty. The method in brief: as §1
Data set [14] in a line: Cytotoxicity against human DND41 cells at 100 uM by real time IncuCyte proliferation assay. It counts as cell-based. The conditions noted are these: dnd41, 100 µM. The method in brief: as §2

Usually Papp stands for the rate of passage across a membrane or cell layer, normalised by area and donor concentration. The term Ki denotes a measure of affinity in units of concentration, obtained from inhibition or displacement.

Calls of active or inactive are those of the source. The rule behind the calls is not given here.

In turn, `Cl.c1ccc2oc(-c3ncc[nH]3)cc2c1` showed a Papp in data set [1] of 13.6 ×10⁻⁶ cm/s. For the same compound, the figures for the Ki in data set [2] and in data set [6] were 115 µM and 250 µM, respectively. In addition, the outcome in data set [3], in data set [9] and in data set [11] was Active. Moreover, the remaining at 1 h came out at 83% in data set [4] and 36% in data set [10]. In addition, the Activity in data set [5] is 34%; in data set [7], 41%; in data set [8] it was “Non-Toxic”; in data set [14], “Non-Toxic”. The remaining at 6 h in data set [12] worked out at 57%. Moreover, in [13], the remaining at 2 h is 77%.
